Data from ChEMBL document CHEMBL1828575, “Design, synthesis and antiproliferative activities of biarylolefins based on polyhydroxylated and carbohydrate scaffolds” (Eur J Med Chem, 2011).
The source made the active and inactive calls. The calls are words filed in the database; no cut-off is given here.

Columns and labels:
[1] = Antiproliferative activity against human MDA231 cells after 72 hrs by MTS assay; type: functional, cell-based; conditions: MDA-MB-231, 72 h
In short: (§1)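 Cell lines grown in RPMI with 10% fetal calf serum plus penicillin, streptomycin and fungizone under 5% CO2. Compounds in DMSO (1% final; controls got DMSO alone) were added 24 h after plating. After 72 h exposure, MTS was added for 3 h at 37 °C and A490 read. Inhibition = (1 − OD treated/OD control)×100, in triplicate. IC50s came from separate duplicate dose-response experiments.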

K562 [2] = assay: Antiproliferative activity against human K562 cells after 72 hrs by MTS assay; type: functional, cell-based; conditions: K562, 72 h; in short: as §1
SF-268 [3] = assay: Cytotoxicity against human SF268 cells at 10^-6 M after 72 hrs by MTS assay; type: functional; conditions: SF-268, 72 h, read-out: GI
In short: (§2)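 Preliminary screen at 10^-5 and 10^-6 M. Cells were grown in RPMI with 10% fetal calf serum plus penicillin, streptomycin and fungizone under 5% CO₂, plated in 96-well plates, and dosed 24 h later from DMSO stocks (1% DMSO final, same in controls). After 72 h, MTS was added for 3 h at 37 °C and absorbance read at 490 nm. Inhibition was calculated as (1 − OD treated/OD control) × 100, in triplicate.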

HCT-15 [4] = assay: Antiproliferative activity against human HCT15 cells after 72 hrs by MTS assay; type: functional, cell-based; conditions: HCT-15, 72 h; in short: as §1
HCT-116 [5] = assay: Cytotoxicity against human HCT116 cells at 10^-6 M after 72 hrs by MTS assay; type: functional; conditions: HCT-116, 72 h, read-out: GI
In short: (§3)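 Cells grown in RPMI with 10% fetal calf serum, penicillin, streptomycin and fungizone under 5% CO₂. Plated in 96-well plates and dosed 24 h later with compound in DMSO (1% final DMSO; controls got DMSO alone). After 72 h, MTS was added for 3 h at 37 °C and A490 read. Inhibition = (1 − OD treated/OD control) × 100, in triplicate.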

HT-29 [6] = assay: Cytotoxicity against human HT-29 cells at 10^-6 M after 72 hrs by MTS assay; type: functional; conditions: HT-29, 72 h, read-out: GI; in short: as §3
[7] = Cytotoxicity against human MDA231 cells at 10^-5 M after 72 hrs by MTS assay; type: functional; conditions: MDA-MB-231, 72 h, read-out: GI; in short: as §2
[8] = Cytotoxicity against human HL60R cells at 10^-5 M after 72 hrs by MTS assay; type: functional, HL-60; conditions: read-out: GI; in short: as §3
HCT-15 [9] = assay: Cytotoxicity against human HCT15 cells at 10^-5 M after 72 hrs by MTS assay; type: functional; conditions: HCT-15, 72 h, read-out: GI; in short: as §3
SK-OV-3 [10] = assay: Antiproliferative activity against human SKOV3 cells after 72 hrs by MTS assay; type: functional, cell-based; conditions: SK-OV-3, 72 h; in short: as §1
K562 [11] = assay: Cytotoxicity against human K562 cells at 10^-5 M after 72 hrs by MTS assay; type: functional; conditions: K562, 72 h, read-out: GI; in short: as §3
PC-3 [12] = assay: Antiproliferative activity against human PC3 cells after 72 hrs by MTS assay; type: functional, cell-based; conditions: PC-3, 72 h; in short: as §1
HCT-116 [13] = assay: Cytotoxicity against human HCT116 cells at 10^-5 M after 72 hrs by MTS assay; type: functional; conditions: HCT-116, 72 h, read-out: GI; in short: as §3
SF-268 [14] = assay: Antiproliferative activity against human SF268 cells after 72 hrs by MTS assay; type: functional, cell-based; conditions: SF-268, 72 h; in short: as §1
OVCAR-8 [15] = assay: Cytotoxicity against human OVCAR8 cells at 10^-6 M after 72 hrs by MTS assay; type: functional; conditions: OVCAR-8, 72 h, read-out: GI; in short: as §2
PC-3 [16] = assay: Cytotoxicity against human PC3 cells at 10^-6 M after 72 hrs by MTS assay; type: functional; conditions: PC-3, 72 h, read-out: GI; in short: as §2
[17] = Antiproliferative activity against human HL60R cells after 72 hrs by MTS assay; type: functional, cell-based
MIA PaCa-2 [18] = assay: Cytotoxicity against human MIAPaCa2 cells at 10^-6 M after 72 hrs by MTS assay; type: functional; conditions: MIA PaCa-2, 72 h, read-out: GI
[19] = Cytotoxicity against human MDA231 cells at 10^-6 M after 72 hrs by MTS assay; type: functional; conditions: MDA-MB-231, 72 h, read-out: GI; in short: as §2
K562 [20] = assay: Cytotoxicity against human K562 cells at 10^-6 M after 72 hrs by MTS assay; type: functional; conditions: K562, 72 h, read-out: GI; in short: as §3
SK-OV-3 [21] = assay: Cytotoxicity against human SKOV3 cells at 10^-6 M after 72 hrs by MTS assay; type: functional; conditions: SK-OV-3, 72 h, read-out: GI; in short: as §2
MIA PaCa-2 [22] = assay: Cytotoxicity against human MIAPaCa2 cells at 10^-5 M after 72 hrs by MTS assay; type: functional; conditions: MIA PaCa-2, 72 h, read-out: GI
MCF7 [23] = assay: Cytotoxicity against human MCF7 cells at 10^-5 M after 72 hrs by MTS assay; type: functional; conditions: MCF7, 72 h, read-out: GI
HL-60 [24] = assay: Cytotoxicity against human HL60 cells at 10^-5 M after 72 hrs by MTS assay; type: functional; conditions: HL-60, 72 h, read-out: GI; in short: as §3
OVCAR-8 [25] = assay: Antiproliferative activity against human OVCAR8 cells after 72 hrs by MTS assay; type: functional, cell-based; conditions: OVCAR-8, 72 h; in short: as §1
A549 [26] = assay: Cytotoxicity against human A549 cells at 10^-6 M after 72 hrs by MTS assay; type: functional; conditions: A549, 72 h, read-out: GI; in short: as §3
MCF7 [27] = assay: Cytotoxicity against human MCF7 cells at 10^-6 M after 72 hrs by MTS assay; type: functional; conditions: MCF7, 72 h, read-out: GI
OVCAR-8 [28] = assay: Cytotoxicity against human OVCAR8 cells at 10^-5 M after 72 hrs by MTS assay; type: functional; conditions: OVCAR-8, 72 h, read-out: GI; in short: as §2
SK-OV-3 [29] = assay: Cytotoxicity against human SKOV3 cells at 10^-5 M after 72 hrs by MTS assay; type: functional; conditions: SK-OV-3, 72 h, read-out: GI; in short: as §2
Ovis aries = species: Ovis aries; assay: Inhibition of sheep brain tubulin polymerization at 10 uM
In short: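 Microtubule protein from sheep brain, purified by two assembly/disassembly cycles (37 °C/0 °C), in 100 mM MES pH 6.6, 1 mM EGTA, 0.5 mM MgCl₂. Compounds in DMSO were tested at a single concentration, with incubation at 37 °C for 10 min and then 0 °C for 5 min before measuring assembly rate, following a modified Guénard protocol.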

A549 [30] = assay: Cytotoxicity against human A549 cells at 10^-5 M after 72 hrs by MTS assay; type: functional; conditions: A549, 72 h, read-out: GI; in short: as §3
HCT-15 [31] = assay: Cytotoxicity against human HCT15 cells at 10^-6 M after 72 hrs by MTS assay; type: functional; conditions: HCT-15, 72 h, read-out: GI; in short: as §3
PC-3 [32] = assay: Cytotoxicity against human PC3 cells at 10^-5 M after 72 hrs by MTS assay; type: functional; conditions: PC-3, 72 h, read-out: GI; in short: as §2
[33] = Cytotoxicity against human HL60R cells at 10^-6 M after 72 hrs by MTS assay; type: functional; conditions: read-out: GI; in short: as §3
HL-60 [34] = assay: Antiproliferative activity against human HL60 cells after 72 hrs by MTS assay; type: functional, cell-based; conditions: HL-60, 72 h; in short: as §1
HT-29 [35] = assay: Cytotoxicity against human HT-29 cells at 10^-5 M after 72 hrs by MTS assay; type: functional; conditions: HT-29, 72 h, read-out: GI; in short: as §3
HL-60 [36] = assay: Cytotoxicity against human HL60 cells at 10^-6 M after 72 hrs by MTS assay; type: functional; conditions: HL-60, 72 h, read-out: GI; in short: as §3
SF-268 [37] = assay: Cytotoxicity against human SF268 cells at 10^-5 M after 72 hrs by MTS assay; type: functional; conditions: SF-268, 72 h, read-out: GI; in short: as §2

Row | SMILES | inhibition of growth at 1 µM (SF-268 [3]) | inhibition of growth at 1 µM (HCT-116 [5]) | inhibition of growth at 1 µM (HT-29 [6]) | inhibition of growth at 10 µM [7] | inhibition of growth at 10 µM [8] | inhibition of growth at 10 µM (HCT-15 [9]) | inhibition of growth at 10 µM (K562 [11]) | inhibition of growth at 10 µM (HCT-116 [13]) | inhibition of growth at 1 µM (OVCAR-8 [15]) | inhibition of growth at 1 µM (PC-3 [16]) | inhibition of growth at 1 µM (MIA PaCa-2 [18]) | inhibition of growth at 1 µM [19] | inhibition of growth at 1 µM (K562 [20]) | inhibition of growth at 1 µM (SK-OV-3 [21]) | inhibition of growth at 10 µM (MIA PaCa-2 [22]) | inhibition of growth at 10 µM (MCF7 [23]) | inhibition of growth at 10 µM (HL-60 [24]) | inhibition of growth at 1 µM (A549 [26]) | inhibition of growth at 1 µM (MCF7 [27]) | inhibition of growth at 10 µM (OVCAR-8 [28]) | other results
1 | COc1cc(C(=C(CO)CO)c2ccc3ccccc3c2)cc(OC)c1OC | 14% | 0% | 0% | 88% | 89% | 82% | 83% | 68% | 0% | 10% | 0% | 5% | 24% | 5% | 54% | 51% | 75% | 3% | 8% | 67% | IC50 [1]: 810 nM; IC50 (K562 [2]): 170 nM; IC50 (HCT-15 [4]): 390 nM; IC50 (SK-OV-3 [10]): 6.84 µM; IC50 (PC-3 [12]): 760 nM; IC50 (SF-268 [14]): 1250 nM; IC50 [17]: 1680 nM; IC50 (OVCAR-8 [25]): 4.47 µM; inhibition of growth at 10 µM (SK-OV-3 [29]): 64%; tubulin polymerization inhibition call (active/not active) (Ovis aries): inactive; inhibition of growth at 10 µM (A549 [30]): 67%; inhibition of growth at 1 µM (HCT-15 [31]): 19%; inhibition of growth at 10 µM (PC-3 [32]): 75%; inhibition of growth at 1 µM [33]: 11%; IC50 (HL-60 [34]): 780 nM; inhibition of growth at 10 µM (HT-29 [35]): 71%; inhibition of growth at 1 µM (HL-60 [36]): 17%; inhibition of growth at 10 µM (SF-268 [37]): 85%
2 | COc1cc(C(=C(COC(C)=O)COC(C)=O)c2cc(OC)c(OC)c(OC)c2)cc(OC)c1OC | 26% | 0% | 0% | 69% | 36% | 48% | 29% | 17% | 0% | 7% | 0% | 0% | 12% | 8% | 10% | 44% | 39% | 0% | 5% | 24% | inhibition of growth at 10 µM (SK-OV-3 [29]): 23%; tubulin polymerization inhibition call (active/not active) (Ovis aries): inactive; inhibition of growth at 10 µM (A549 [30]): 22%; inhibition of growth at 1 µM (HCT-15 [31]): 19%; inhibition of growth at 10 µM (PC-3 [32]): 44%; inhibition of growth at 1 µM [33]: 11%; inhibition of growth at 10 µM (HT-29 [35]): 4%; inhibition of growth at 1 µM (HL-60 [36]): 15%; inhibition of growth at 10 µM (SF-268 [37]): 53%
3 | COc1cc(C(=C(COC(C)=O)COC(C)=O)c2ccc3ccccc3c2)cc(OC)c1OC | 17% | 0% | 0% | 74% | 41% | 65% | 83% | 20% | 0% | 18% | 4% | 0% | 12% | 12% | 15% | 17% | 82% | 3% | 10% | 6% | inhibition of growth at 10 µM (SK-OV-3 [29]): 46%; tubulin polymerization inhibition call (active/not active) (Ovis aries): inactive; inhibition of growth at 10 µM (A549 [30]): 45%; inhibition of growth at 1 µM (HCT-15 [31]): 8%; inhibition of growth at 10 µM (PC-3 [32]): 62%; inhibition of growth at 1 µM [33]: 19%; inhibition of growth at 10 µM (HT-29 [35]): 22%; inhibition of growth at 1 µM (HL-60 [36]): 11%; inhibition of growth at 10 µM (SF-268 [37]): 81%
